Compounds with a hit are over-represented: about 1.8% of the library has one in this group of screens.
PABP1 MLLE inh = blocks PAM2 peptide binding to the PABP1 MLLE domain; P11940; GST-MLLE / FITC-PAM2 fluorescence polarization; inhibition, % at 20 µM; actives 0.36% (n = 360,000); in the data active = inhibition above about 35%, passing the limit was not always enough
PABP FP inh = PABP-poly(A) binding inhibition | PABP-poly(A) RNA binding, fluorescence polarization | calls only at 35 µM | actives 1% (n = 290,000) | AID 2014;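 also: calls also rest on retests at 20 µM and on dose response follow-up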
MT1-MMP act inh = MT1-MMP (human) activation inhibition; P50281; HT1080 RFP-PRO-GFP cells, GFP/RFP ratio fluorescence, overnight; percent of plate control window, DMSO zero; GFP/RFP ratio change, % at 20 µM; actives 0.061% (n = 360,000); AID 651647;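 active = GFP/RFP ratio change of at least 30% with cell ATP level not reduced by more than half and red fluorescence within 50% of control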
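Assay system – RFP-PRO-GFP reporter HT1080 cells · Compound dosing – single dose of 20 µM compound, 1% DMSO final · Incubation – overnight compound exposure at 37 °C · Measure – GFP/RFP fluorescence ratio · Benchmarks – DMSO wells and RFP-L50D-GFP cells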
eIF4H inh = inhibitors of RNA binding by human eIF4H; inhibition, % at 35 µM; Q15056; eIF4H fluorescence polarization binding assay; actives 0.94% (n = 290,000);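 also: calls also rest on retests at 20 µM and on dose response follow-up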
SKN-1 inh = C. elegans SKN-1 inhibition. C. elegans VP596 Pgst-4::GFP/RFP ratio, acrylamide-induced, 24 h. inhibition, % at 21.8 µM. actives 0.49% (n = 360,000);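 active = interference check ratio from 0.5 to 1.5 plus GFP to RFP signal ratio inhibition reaching or exceeding a fixed threshold, cut at about 30% in these data, passing the limit was not always enough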
Of the large screens only hits and unclear results are named; the others gave an inactive call. Unless noted, no rule for the calls is given here.

CC(C)NC(=O)CN(C)S(=O)(=O)c1ccc(F)cc1	SKN-1 inh 36
CN1CCS/C1=C/C=C1\SC(=S)N(CC(=O)O)C1=O	PABP FP inh inconclusive, eIF4H inh inconclusive
Cc1ccccc1-c1cc2nc(C)c(Cl)c(=O)n2[nH]1	none (no result: PABP FP inh, eIF4H inh)
CCOc1ccc2nc(NC(=O)CN3CCC(n4nnc5cc(C(F)(F)F)ccc54)CC3)sc2c1	SKN-1 inh 39
O=C(CN1C(=O)/C(=C2\SC(=S)N(CCS(=O)(=O)O)C2=O)c2ccccc21)Nc1cccc(Br)c1	PABP FP inh active, eIF4H inh 93.0
OC[C@@H]1CN(Cc2ccncc2)C[C@H](n2cnc3c(NCc4ccco4)ncnc32)O1	none (no result: PABP FP inh, eIF4H inh)
CC(=O)Oc1cccc2c1C(=O)C1CC=CC(OC(C)=O)C1C2=O (stereo unspecified)	none (no result: PABP FP inh, eIF4H inh)
Fc1ccccc1/C=C/c1ccc2ccccc2n1	SKN-1 inh 88
NC(=O)CSc1nc(C23CC4CC(CC(C4)C2)C3)nc2ccccc12	PABP FP inh active
CC(C)CC(=O)NC(=S)NNC(=O)c1ccc(NC(=O)C2CCCCC2)cc1	PABP FP inh active, eIF4H inh 61
CC(=O)c1ccccc1NC(=O)COC(=O)/C=C/c1ccc(OC(F)F)cc1	none (no result: PABP FP inh, eIF4H inh)
COc1ccccc1CNC(=O)CN1C(=O)c2cccc(N)c2C1=O	none
O=c1cc(CSc2nnnn2-c2ccccc2)[nH]c2[nH]n(-c3ccccc3)c(=O)c12	PABP FP inh active, eIF4H inh 79
Fc1ccc(-c2nc3ccc(Cl)cn3c2Cc2ccsc2)cc1	SKN-1 inh 40.4 (no result: PABP FP inh, eIF4H inh)
COc1cc(CNC(C)c2ccccc2)cc(Br)c1OCc1ccc(F)cc1 (stereo unspecified)	SKN-1 inh 66
CCC(C)Cn1c(C(C)C)nc2ccccc21 (stereo unspecified)	none
C[C@@H]1C=C[C@](Cc2ccccc2)(C(=O)NCC2CC2)N1C(=O)c1ccccc1	SKN-1 inh 35
O=C(NC(=S)Nc1ccc(C(=O)N2CCOCC2)cc1)c1ccc([N+](=O)[O-])cc1	PABP1 MLLE inh 43.7
O=C1c2ccccc2C(=O)C1(CO)c1ccc(OC(F)F)cc1	none
O=C(/C=C/c1ccco1)NC(=S)Nc1ccc(N2CCCC2)cc1	PABP1 MLLE inh 36.2, PABP FP inh active, eIF4H inh 92.6
CC(/C=N/N1CCN(Cc2ccccc2)CC1)=C\c1ccccc1	SKN-1 inh 62.2
CCCN(CCC)c1ccc(/C=C/c2ccc3cc(OCC)ccc3n2)cc1	PABP FP inh active, eIF4H inh inconclusive
CNC(=O)c1c(N)sc2c1CCCCC2	PABP FP inh active, eIF4H inh 124 (no result: PABP1 MLLE inh, MT1-MMP act inh, SKN-1 inh)
Brc1cccc(-c2nc3ccc(Br)cn3c2Cc2ccsc2)c1	SKN-1 inh 46.6 (no result: PABP FP inh, eIF4H inh)
C=C(C)CN1C(=O)C(C)SC1=NN=C1SCC(=O)N1C (stereo unspecified)	none (no result: PABP FP inh, eIF4H inh)
C=CCNC(=S)Nc1ccccc1-c1nnc2n1CCCCC2	none
c1ccc2nc3[nH]cnc3nc2c1	PABP1 MLLE inh 49
C[C@@H]1CN([C@@H](C)CO)C(=O)CCCn2nncc2CO[C@H]1CN(C)S(=O)(=O)c1ccccc1C#N	none (no result: PABP FP inh, eIF4H inh)
CN(C)c1ncnc2c1ncn2[C@H]1CN(CCN2CCOCC2)C[C@@H](CO)O1	none (no result: PABP FP inh, eIF4H inh)
Cn1nnc(NC(=O)c2ccc3ccccc3c2)n1	none
COc1cc(OC)cc(C(=O)N2CCN(S(=O)(=O)c3ccc4c(c3)OCCO4)CC2)c1	none (no result: PABP FP inh, eIF4H inh)
Cc1ccc(Cc2nc(-c3cccnc3)no2)cc1	none
O=C(Nc1ccc(OC(F)F)c(Cl)c1)c1ccccn1	SKN-1 inh 59
CCN1C(c2ccccc2)=C(c2ccccc2)S/C1=C\C=C1/SC(=S)N(C)C1=O	SKN-1 inh 49.6 (no result: PABP FP inh, eIF4H inh)
CCCCN(CCCC)Cc1cc(=O)oc2ccc3ccccc3c12	none (no result: PABP FP inh, eIF4H inh)
c1ccc2c(c1)nc1n2C2(N3CCOCC3)CCCC2C1N1CCOCC1 (stereo unspecified)	PABP FP inh active, eIF4H inh 56.8
COc1cc(C(=O)N2CCN(S(=O)(=O)c3ccc(C)cc3C)CC2)ccc1OCC(=O)N1CCOCC1	none (no result: PABP FP inh, eIF4H inh)
COc1ccc(OC)c(CN2CCC(C(=O)N3CCN(c4ccccc4F)CC3)CC2)c1	none
CC(=O)Cn1ncc(N(C)Cc2ccccc2)c(Cl)c1=O	none
COc1ccc(NCc2ccc([N+](=O)[O-])s2)c(OC)c1	PABP FP inh active, eIF4H inh 73
CC(=O)O/N=C/c1c(Cl)n(C)c2ccccc12	none
C[n+]1cccc2cccc([O-])c21	PABP FP inh active
Cc1cc(C)nc(N/N=C/c2ccccc2OCc2ccc([N+](=O)[O-])cc2)n1	none

Compound activity deposited in PubChem BioAssay by Sanford-Burnham Center for Chemical Genomics.
